ChEMBL document CHEMBL1268917, “Synthesis and biological evaluation of radio-iodinated benzimidazoles as SPECT imaging agents for NR2B subtype of NMDA receptor” (Bioorg Med Chem, 2010)

How the values were obtained:
Assay type in all cases: ADME, organism-based
[1] = tested on: Blood; assay: Biodistribution in ddY mouse blood assessed per gram of tissue at 14.8 kBq, iv after 60 mins; settings: in vivo, 1 h
Method in brief: (§1)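 Killed at set times after injection; organs and blood removed, weighed, gamma counted. Data as % injected dose per gram tissue, mean SD, n = 5–6.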

[2] = tested on: Heart; assay: Biodistribution in ddY mouse heart assessed per gram of tissue at 14.8 kBq, iv after 60 mins; settings: in vivo, 1 h; method in brief: as §1
[3] = tested on: Heart; assay: Biodistribution in ddY mouse heart assessed per gram of tissue at 14.8 kBq, iv after 30 mins; settings: in vivo, 0.5 h; method in brief: as §1
[4] = tested on: Brain; assay: Biodistribution in ddY mouse brain assessed per gram of tissue at 14.8 kBq, iv after 0.5 mins; settings: in vivo; method in brief: as §1
[5] = tested on: Lung; assay: Biodistribution in ddY mouse lung assessed per gram of tissue at 14.8 kBq, iv after 0.5 mins; settings: in vivo
Method in brief: (§2)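 Radioiodinated tracer (14.8 kBq) injected via tail vein into male ddY mice (6 weeks, 30–35 g). Organs removed at set times after injection, weighed and gamma-counted; uptake expressed as % injected dose per gram tissue, mean ± SD, n = 5–6.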

[6] = tested on: Stomach; assay: Biodistribution in ddY mouse stomach assessed per gram of tissue at 14.8 kBq, iv after 5 mins; settings: in vivo; method in brief: as §2
[7] = tested on: Blood; assay: Biodistribution in ddY mouse blood assessed per gram of tissue at 14.8 kBq, iv after 5 mins; settings: in vivo; method in brief: as §1
[8] = tested on: Kidney; assay: Biodistribution in ddY mouse kidney assessed per gram of tissue at 14.8 kBq, iv after 180 mins; settings: in vivo, 3 h; method in brief: as §1
[9] = tested on: Pancreas; assay: Biodistribution in ddY mouse pancreas assessed per gram of tissue at 14.8 kBq, iv after 5 mins; settings: in vivo; method in brief: as §2
[10] = tested on: Liver; assay: Biodistribution in ddY mouse liver assessed per gram of tissue at 14.8 kBq, iv after 0.5 mins; settings: in vivo; method in brief: as §1
[11] = tested on: Lung; assay: Biodistribution in ddY mouse lung assessed per gram of tissue at 14.8 kBq, iv after 360 mins; settings: in vivo, 6 h; method in brief: as §2
[12] = tested on: Intestine; assay: Biodistribution in ddY mouse intestine assessed per gram of tissue at 14.8 kBq, iv after 0.5 mins; settings: in vivo; method in brief: as §1
[13] = tested on: Spleen; assay: Biodistribution in ddY mouse spleen assessed per gram of tissue at 14.8 kBq, iv after 360 mins; settings: in vivo, 6 h; method in brief: as §2
[14] = tested on: Intestine; assay: Biodistribution in ddY mouse intestine assessed per gram of tissue at 14.8 kBq, iv after 60 mins; settings: in vivo, 1 h; method in brief: as §1
[15] = tested on: Pancreas; assay: Biodistribution in ddY mouse pancreas assessed per gram of tissue at 14.8 kBq, iv after 30 mins; settings: in vivo, 0.5 h; method in brief: as §2
[16] = tested on: Heart; assay: Biodistribution in ddY mouse heart assessed per gram of tissue at 14.8 kBq, iv after 5 mins; settings: in vivo; method in brief: as §1
[17] = tested on: Liver; assay: Biodistribution in ddY mouse liver assessed per gram of tissue at 14.8 kBq, iv after 5 mins; settings: in vivo; method in brief: as §1
[18] = tested on: Lung; assay: Biodistribution in ddY mouse lung assessed per gram of tissue at 14.8 kBq, iv after 30 mins; settings: in vivo, 0.5 h; method in brief: as §2
[19] = tested on: Pancreas; assay: Biodistribution in ddY mouse pancreas assessed per gram of tissue at 14.8 kBq, iv after 60 mins; settings: in vivo, 1 h; method in brief: as §2
[20] = tested on: Brain; assay: Biodistribution in ddY mouse brain assessed per gram of tissue at 14.8 kBq, iv after 360 mins; settings: in vivo, 6 h; method in brief: as §1
[21] = tested on: Brain; assay: Biodistribution in ddY mouse brain assessed per gram of tissue at 14.8 kBq, iv after 30 mins; settings: in vivo, 0.5 h; method in brief: as §1
[22] = tested on: Brain; assay: Biodistribution in ddY mouse brain assessed per gram of tissue at 14.8 kBq, iv after 5 mins; settings: in vivo; method in brief: as §1
[23] = tested on: Blood; assay: Biodistribution in ddY mouse blood assessed per gram of tissue at 14.8 kBq, iv after 0.5 mins; settings: in vivo; method in brief: as §1
[24] = tested on: Stomach; assay: Biodistribution in ddY mouse stomach assessed per gram of tissue at 14.8 kBq, iv after 360 mins; settings: in vivo, 6 h; method in brief: as §2
[25] = tested on: Spleen; assay: Biodistribution in ddY mouse spleen assessed per gram of tissue at 14.8 kBq, iv after 180 mins; settings: in vivo, 3 h; method in brief: as §2
[26] = tested on: Blood; assay: Biodistribution in ddY mouse blood assessed per gram of tissue at 14.8 kBq, iv after 30 mins; settings: in vivo, 0.5 h; method in brief: as §1
[27] = tested on: Stomach; assay: Biodistribution in ddY mouse stomach assessed per gram of tissue at 14.8 kBq, iv after 60 mins; settings: in vivo, 1 h; method in brief: as §2
[28] = tested on: Intestine; assay: Biodistribution in ddY mouse intestine assessed per gram of tissue at 14.8 kBq, iv after 5 mins; settings: in vivo; method in brief: as §1
[29] = tested on: Intestine; assay: Biodistribution in ddY mouse intestine assessed per gram of tissue at 14.8 kBq, iv after 30 mins; settings: in vivo, 0.5 h; method in brief: as §1
[30] = tested on: Pancreas; assay: Biodistribution in ddY mouse pancreas assessed per gram of tissue at 14.8 kBq, iv after 180 mins; settings: in vivo, 3 h; method in brief: as §2

Drug uptake [1]: 0.54 % ID/g
Drug uptake [2]: 4.35 % ID/g
Drug uptake [3]: 4.29 % ID/g
Drug uptake [4]: 0.32 % ID/g
Drug uptake [5]: 3.82 % ID/g
Drug uptake [6]: 1.28 % ID/g
Drug uptake [7]: 0.95 % ID/g
Drug uptake [8]: 15.23 % ID/g
Drug uptake [9]: 3.09 % ID/g
Drug uptake [10]: 4.6 % ID/g
Drug uptake [11]: 0.93 % ID/g
Drug uptake [12]: 0.55 % ID/g
Drug uptake [13]: 1.6 % ID/g
Drug uptake [14]: 3.79 % ID/g
Drug uptake [15]: 3.71 % ID/g
Drug uptake [16]: 5.83 % ID/g
Drug uptake [17]: 19.35 % ID/g
Drug uptake [18]: 1.86 % ID/g
Drug uptake [19]: 4.55 % ID/g
Drug uptake [20]: 0.47 % ID/g
Drug uptake [21]: 0.5 % ID/g
Drug uptake [22]: 0.44 % ID/g
Drug uptake [23]: 4.74 % ID/g
Drug uptake [24]: 3.56 % ID/g
Drug uptake [25]: 2.85 % ID/g
Drug uptake [26]: 0.53 % ID/g
Drug uptake [27]: 2.4 % ID/g
Drug uptake [28]: 1.58 % ID/g
Drug uptake [29]: 3.07 % ID/g
Drug uptake [30]: 5.39 % ID/g
Compound: CS(=O)(=O)Nc1ccc2nc(CN3CCC(Cc4ccc([125I])cc4)CC3)[nH]c2c1
